Assay results taken from ChEMBL document CHEMBL5724801, “EUbOPEN Chemogenomics Library - Multiplex” (2024).
Values joined by “and” are separate entries in the source; they are usually repeats but may differ in a detail not shown here. Equal values may be shown once.

System: U2OS
Test: Multiplex assay against U2OS
Format: toxicity, cell-based
Details: human
Summary of the method: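 Hoechst33342, BioTracker Green Microtubule Cytoskeleton Dye, MitoTracker Red and Annexin V Alexa Fluor 680 were added to live cells at seeding, and imaging on a CQ1 microscope at 37°C and 5% CO2 followed compound addition. Gating by CellPathfinder machine learning separated cells into Hoechst high-intensity objects or normal cells, then normal cells into healthy, pyknosed or fragmented nuclei, then pyknosed cells into mitotic or apoptotic. Per cents of healthy-nucleus cells are reported for the tubulin, mitochondrial-mass and membrane-permeability phenotypes.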

[1] = 12 h, 1 µM, compound concentration 1 uM
[2] = 12 h, 10 µM, compound concentration 10 uM
[3] = 24 h, 1 µM, compound concentration 1 uM
[4] = 24 h, 10 µM, compound concentration 10 uM
[5] = 48 h, 1 µM, compound concentration 1 uM
[6] = 48 h, 10 µM, compound concentration 10 uM

## O=C(O)c1cc2ccccc2c(Cc2c(O)c(C(=O)O)cc3ccccc23)c1O [PAMOIC ACID]
[1]
  Population Apoptotic (%): 85% and 50%
  Population Fragmented Nuclei (%): 23% and 15%
  Population Healthy Nuclei (%): 68% and 73%
  Population Hoechst High Intensity Objects (%): 1% and 0%
  Population Membrane Permeable-Phenotype (%): 2% and 12%
  Population Mitochondria Different-Phenotype (%): 0% and 6%
  Population Normal (%): 98% and 100%
  Population Pyknosed Nuclei (%): 8% and 11%
  Population Tubulin-Different-Phenotype (%): 0% and 13%
  Total Cell Count: 246 and 109
[2]
  Population Apoptotic (%): 75% and 87%
  Population Fragmented Nuclei (%): 19%
  Population Healthy Nuclei (%): 75%
  Population Hoechst High Intensity Objects (%): 2% and 0%
  Population Membrane Permeable-Phenotype (%): 6% and 5%
  Population Mitochondria Different-Phenotype (%): 1% and 3%
  Population Mitotic Cells (%): 25% and 12%
  Population Normal (%): 97% and 100%
  Population Pyknosed Nuclei (%): 4% and 5%
  Population Tubulin-Different-Phenotype (%): 4% and 2%
  Total Cell Count: 259 and 140
[3]
  Population Apoptotic (%): 92% and 76%
  Population Fragmented Nuclei (%): 18% and 20%
  Population Healthy Nuclei (%): 72% and 70%
  Population Hoechst High Intensity Objects (%): 1% and 0%
  Population Membrane Permeable-Phenotype (%): 2% and 11%
  Population Mitochondria Different-Phenotype (%): 0% and 2%
  Population Mitotic Cells (%): 8% and 23%
  Population Normal (%): 98% and 99%
  Population Pyknosed Nuclei (%): 8% and 9%
  Population Tubulin-Different-Phenotype (%): 1% and 7%
  Total Cell Count: 288 and 139
[4]
  Population Apoptotic (%): 82% and 90%
  Population Fragmented Nuclei (%): 17% and 13%
  Population Healthy Nuclei (%): 76% and 79%
  Population Hoechst High Intensity Objects (%): 3% and 1%
  Population Membrane Permeable-Phenotype (%): 5% and 7%
  Population Mitochondria Different-Phenotype (%): 2% and 3%
  Population Mitotic Cells (%): 17% and 9%
  Population Normal (%): 96% and 98%
  Population Pyknosed Nuclei (%): 5% and 6%
  Population Tubulin-Different-Phenotype (%): 3% and 7%
  Total Cell Count: 314 and 163
[5]
  Population Apoptotic (%): 83% and 90%
  Population Fragmented Nuclei (%): 16% and 11%
  Population Healthy Nuclei (%): 74% and 76%
  Population Hoechst High Intensity Objects (%): 1% and 2%
  Population Membrane Permeable-Phenotype (%): 2% and 9%
  Population Mitochondria Different-Phenotype (%): 1% and 3%
  Population Mitotic Cells (%): 16% and 10%
  Population Normal (%): 98% and 97%
  Population Pyknosed Nuclei (%): 9% and 11%
  Population Tubulin-Different-Phenotype (%): 2% and 5%
  Total Cell Count: 469 and 177
[6]
  Population Apoptotic (%): 96% and 89%
  Population Fragmented Nuclei (%): 15% and 20%
  Population Healthy Nuclei (%): 77% and 66%
  Population Hoechst High Intensity Objects (%): 3% and 0%
  Population Membrane Permeable-Phenotype (%): 5% and 6%
  Population Mitochondria Different-Phenotype (%): 1% and 2%
  Population Mitotic Cells (%): 3% and 10%
  Population Normal (%): 96% and 99%
  Population Pyknosed Nuclei (%): 6% and 13%
  Population Tubulin-Different-Phenotype (%): 4% and 2%
  Total Cell Count: 455 and 218

## COCCCN1CCC(NC(=O)c2cc(Cl)c(N)c3c2OCC3)CC1 [PRUCALOPRIDE]
[1]
  Population Apoptotic (%): 84% and 87%
  Population Fragmented Nuclei (%): 30% and 21%
  Population Healthy Nuclei (%): 63% and 71%
  Population Hoechst High Intensity Objects (%): 1% and 0%
  Population Membrane Permeable-Phenotype (%): 7% and 12%
  Population Mitochondria Different-Phenotype (%): 3% and 7%
  Population Mitotic Cells (%): 15% and 12%
  Population Normal (%): 98% and 99%
  Population Pyknosed Nuclei (%): 6% and 7%
  Population Tubulin-Different-Phenotype (%): 4% and 8%
  Total Cell Count: 207 and 110
[2]
  Population Apoptotic (%): 68% and 47%
  Population Fragmented Nuclei (%): 22% and 13%
  Population Healthy Nuclei (%): 63% and 73%
  Population Hoechst High Intensity Objects (%): 3% and 2%
  Population Membrane Permeable-Phenotype (%): 4% and 1%
  Population Mitochondria Different-Phenotype (%): 0% and 1%
  Population Mitotic Cells (%): 31% and 52%
  Population Normal (%): 96% and 97%
  Population Pyknosed Nuclei (%): 13% and 12%
  Population Tubulin-Different-Phenotype (%): 2% and 1%
  Total Cell Count: 238 and 140
[3]
  Population Apoptotic (%): 80%
  Population Fragmented Nuclei (%): 26% and 23%
  Population Healthy Nuclei (%): 65% and 69%
  Population Hoechst High Intensity Objects (%): 2% and 1%
  Population Membrane Permeable-Phenotype (%): 5% and 8%
  Population Mitochondria Different-Phenotype (%): 3% and 4%
  Population Mitotic Cells (%): 20%
  Population Normal (%): 97% and 98%
  Population Pyknosed Nuclei (%): 8% and 7%
  Population Tubulin-Different-Phenotype (%): 5% and 7%
  Total Cell Count: 247 and 132
[4]
  Population Apoptotic (%): 87% and 77%
  Population Fragmented Nuclei (%): 23% and 12%
  Population Healthy Nuclei (%): 64% and 76%
  Population Hoechst High Intensity Objects (%): 4% and 1%
  Population Membrane Permeable-Phenotype (%): 5% and 3%
  Population Mitochondria Different-Phenotype (%): 2%
  Population Mitotic Cells (%): 12% and 22%
  Population Normal (%): 95% and 98%
  Population Pyknosed Nuclei (%): 12% and 11%
  Population Tubulin-Different-Phenotype (%): 4% and 3%
  Total Cell Count: 280 and 161
[5]
  Population Apoptotic (%): 85% and 86%
  Population Fragmented Nuclei (%): 20%
  Population Healthy Nuclei (%): 73% and 67%
  Population Hoechst High Intensity Objects (%): 3% and 2%
  Population Membrane Permeable-Phenotype (%): 3% and 11%
  Population Mitochondria Different-Phenotype (%): 1% and 6%
  Population Mitotic Cells (%): 14% and 13%
  Population Normal (%): 96% and 97%
  Population Pyknosed Nuclei (%): 6% and 11%
  Population Tubulin-Different-Phenotype (%): 3% and 9%
  Total Cell Count: 352 and 199
[6]
  Population Apoptotic (%): 88% and 90%
  Population Fragmented Nuclei (%): 17% and 11%
  Population Healthy Nuclei (%): 69% and 79%
  Population Hoechst High Intensity Objects (%): 1%
  Population Membrane Permeable-Phenotype (%): 5% and 3%
  Population Mitochondria Different-Phenotype (%): 2% and 3%
  Population Mitotic Cells (%): 11% and 9%
  Population Normal (%): 98%
  Population Pyknosed Nuclei (%): 12% and 9%
  Population Tubulin-Different-Phenotype (%): 2% and 1%
  Total Cell Count: 347 and 245
